Reference: ChEMBL document CHEMBL1147902, “Phosphonoxins: rational design and discovery of a potent nucleotide anti-Giardia agent” (Bioorg Med Chem Lett, 2007)
Values after ≈ are worked out from the molar mass of the structure shown.

Legend:
[1] = test system: Giardia intestinalis; test: Antiprotozoal activity against Giardia lamblia WB6 trophozoites after 48 hrs; format: functional; conditions: Giardia duodenalis, WB6, 48 h
Outline: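 Trophozoites of strain WB-6 cultured anaerobically 48 h with 2-fold serial drug dilutions, triplicate wells; viability read by XTT reagent.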

[2] = Toxicity in MDBK cells; format: cell-based; conditions: Bos taurus
[3] = test system: Giardia intestinalis; test: Cyst formation in Giardia lamblia WB6 at 10 uM relative to control; conditions: Giardia duodenalis

| MIC [1] [µM] | SMILES | EC50 [2] [µM] | level, % of control at 10 µM [3] [%] |
| --- | --- | --- | --- |
| 20 (≈ 9.31 µg/mL) | O=c1ccn(C[C@@H]2O[C@H](COP(=O)(O)CCCN3C[C@H](O)[C@@H](O)C3)[C@@H](O)[C@H]2O)c(=O)[nH]1 | > 250 | 22.9 |
| > 20 | O=c1ccn(C[C@@H]2O[C@H](COP(=O)(O)CN3C[C@@H](O)[C@H](O)C3)[C@@H](O)[C@H]2O)c(=O)[nH]1 | > 250 |  |
| > 20 | CCOP(=O)(CCN(CCOC(C)=O)CCOC(C)=O)OCC | > 250 |  |
| > 10 | O=c1ccn(C[C@@H]2O[C@H](COP(=O)(O)CCN(CCO)CCO)[C@@H](O)[C@H]2O)c(=O)[nH]1 | > 250 | 72.2 |
| > 10 | CC(=O)OCCN(CCOC(C)=O)CCP(=O)(O)OC[C@H]1O[C@@H](Cn2ccc(=O)[nH]c2=O)[C@H](O)[C@@H]1O | > 250 | 27.4 |
| > 20 | O=c1ccn(C[C@@H]2O[C@H](COP(=O)(O)CCN3CCCC3)[C@@H](O)[C@H]2O)c(=O)[nH]1 | > 250 |  |
| > 10 | CC(=O)OCCN(CCO)CCP(=O)(O)OC[C@H]1O[C@@H](Cn2ccc(=O)[nH]c2=O)[C@H](O)[C@@H]1O | > 250 | 35.6 |
| > 20 | O=C1[C@@H](O)[C@H](O)C(=O)N1CCP(=O)(O)OC[C@H]1O[C@@H](Cn2ccc(=O)[nH]c2=O)[C@H](O)[C@@H]1O | > 250 | 28.7 |
| 20 (≈ 9.63 µg/mL) | O=c1ccn(C[C@@H]2O[C@H](COP(=O)(O)COCCN3C[C@@H](O)[C@H](O)C3)[C@@H](O)[C@H]2O)c(=O)[nH]1 | > 250 | 17.2 |
| > 20 | O=c1ccn(C[C@@H]2O[C@H](COP(=O)(O)CCNCCO)[C@@H](O)[C@H]2O)c(=O)[nH]1 | > 250 |  |
| 0.48 (≈ 0.217 µg/mL) | O=c1ccn(C[C@@H]2O[C@H](COP(=O)(O)CCN3C[C@H](O)[C@@H](O)C3)[C@@H](O)[C@H]2O)c(=O)[nH]1 | > 250 | 5.73 |

| SMILES | MIC [1] [µM] | EC50 [2] [µM] | level, % of control at 10 µM [3] [%] |
| --- | --- | --- | --- |
| CCOP(=O)(CCNCCOC(C)=O)OCC | > 20 | > 250 |  |
| NCP(=O)(O)OC[C@H]1O[C@@H](n2ccc(=O)[nH]c2=O)[C@H](O)[C@@H]1O | > 20 | > 250 | 34.4 |
| NCCP(=O)(O)OC[C@H]1O[C@@H](n2ccc(=O)[nH]c2=O)[C@H](O)[C@@H]1O | > 10 | > 250 | 14.9 |
